These results are taken from ChEMBL document CHEMBL2380216, “Design and selection parameters to accelerate the discovery of novel central nervous system positron emission tomography (PET) ligands and their application in the development of a novel phosphodiesterase 2A PET ligand” (J Med Chem, 2013).

The source made the active and inactive calls. The rule behind the calls is not given here. Bounds are passed on as bounds.

Data set [1] in a line: Apparent permeability across apical to basolateral side in dog RRCK cells. To be noted: MDCK. In kind it is ADME, cell-based, Canis lupus familiaris, MDCKII-LE.
Data set [2] has as its target cGMP-specific 3',5'-cyclic phosphodiesterase (Homo sapiens, UniProt O76074). The data set can be described thus: Inhibition of PDE5A (unknown origin).
Data set [3] has as its target High affinity cGMP-specific 3',5'-cyclic phosphodiesterase 9A (Homo sapiens, UniProt O76083). Description: Inhibition of PDE9A (unknown origin).
Data set [4] deals with cGMP-dependent 3',5'-cyclic phosphodiesterase (Homo sapiens, UniProt O00408). Description: Inhibition of full length recombinant human PDE2A expressed in Sf21 cells using [3H]-cGMP as substrate by scintillation proximity assay. (In general: In a scintillation proximity assay essentially only radioactivity close to the scintillant gives light.)
Data set [5] has as its target Dual specificity calcium/calmodulin-dependent 3',5'-cyclic nucleotide phosphodiesterase 1B (Homo sapiens, UniProt Q01064). Description: Inhibition of PDE1B (unknown origin).
The nature of data set [6]: Fraction unbound in rat plasma. The class given is ADME, cell-free.
Data set [7] is described as follows: Fraction unbound in rat brain. In kind it is ADME, tissue-based.
The target of data set [8] is cAMP and cAMP-inhibited cGMP 3',5'-cyclic phosphodiesterase 10A (Homo sapiens, UniProt Q9Y233). The data set can be described thus: Inhibition of PDE10A (unknown origin).
Chain of cAMP and cAMP-inhibited cGMP 3',5'-cyclic phosphodiesterase 10A (Q9Y233 whole entry): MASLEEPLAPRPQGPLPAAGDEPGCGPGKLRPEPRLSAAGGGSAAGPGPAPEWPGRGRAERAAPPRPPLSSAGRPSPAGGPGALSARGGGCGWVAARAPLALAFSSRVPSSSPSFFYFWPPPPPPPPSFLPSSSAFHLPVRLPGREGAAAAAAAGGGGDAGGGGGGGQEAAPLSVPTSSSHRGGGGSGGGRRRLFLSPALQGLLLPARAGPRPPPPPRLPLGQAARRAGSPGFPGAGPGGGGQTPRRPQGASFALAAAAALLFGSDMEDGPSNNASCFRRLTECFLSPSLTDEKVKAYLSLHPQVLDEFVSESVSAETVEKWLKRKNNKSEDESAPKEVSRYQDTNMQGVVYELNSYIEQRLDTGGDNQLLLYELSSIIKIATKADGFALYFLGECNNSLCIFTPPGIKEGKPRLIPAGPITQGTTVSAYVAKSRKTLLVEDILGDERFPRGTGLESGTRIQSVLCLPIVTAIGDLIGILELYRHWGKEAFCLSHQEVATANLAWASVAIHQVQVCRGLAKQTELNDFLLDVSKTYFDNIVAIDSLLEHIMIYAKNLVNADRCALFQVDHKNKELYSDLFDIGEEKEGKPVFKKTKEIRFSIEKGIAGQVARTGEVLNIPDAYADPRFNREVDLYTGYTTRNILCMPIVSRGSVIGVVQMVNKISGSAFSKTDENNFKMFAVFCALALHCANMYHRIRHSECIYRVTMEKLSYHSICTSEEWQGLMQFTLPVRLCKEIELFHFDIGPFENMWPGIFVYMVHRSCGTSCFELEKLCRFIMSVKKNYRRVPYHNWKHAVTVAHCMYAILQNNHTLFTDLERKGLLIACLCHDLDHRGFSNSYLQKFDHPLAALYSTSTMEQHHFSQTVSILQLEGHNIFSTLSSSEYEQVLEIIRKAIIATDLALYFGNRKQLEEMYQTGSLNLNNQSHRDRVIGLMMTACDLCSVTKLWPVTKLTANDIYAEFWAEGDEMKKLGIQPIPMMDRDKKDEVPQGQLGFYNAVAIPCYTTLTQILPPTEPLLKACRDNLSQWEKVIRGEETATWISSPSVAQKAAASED
Data set [9] deals with 3',5'-cyclic-AMP phosphodiesterase 7B (Homo sapiens, UniProt Q9NP56). The data set can be described thus: Inhibition of PDE7B (unknown origin).
Chain of 3',5'-cyclic-AMP phosphodiesterase 7B (Q9NP56 whole entry): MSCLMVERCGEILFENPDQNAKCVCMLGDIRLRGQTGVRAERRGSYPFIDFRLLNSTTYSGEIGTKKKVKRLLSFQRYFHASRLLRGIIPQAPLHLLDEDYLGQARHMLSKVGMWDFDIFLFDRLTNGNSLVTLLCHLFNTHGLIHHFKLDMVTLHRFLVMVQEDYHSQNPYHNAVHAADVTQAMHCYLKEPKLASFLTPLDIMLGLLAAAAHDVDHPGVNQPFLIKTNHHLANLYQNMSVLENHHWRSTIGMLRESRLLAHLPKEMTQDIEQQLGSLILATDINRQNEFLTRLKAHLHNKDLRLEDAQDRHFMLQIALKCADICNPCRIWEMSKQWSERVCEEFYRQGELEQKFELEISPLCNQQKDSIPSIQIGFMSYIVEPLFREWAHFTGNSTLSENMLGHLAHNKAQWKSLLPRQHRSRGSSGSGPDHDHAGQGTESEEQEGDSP
The test system of the next data set is Cynomolgus monkey. Description: Binding affinity to PDE2A in cynomolgus monkey striatum at 215 MBq, iv measured for 90 mins by PET analysis. To be noted: Macaca fascicularis, 215 M, tested as the 18F-labelled form. The class given is functional, organism-based. The method, boiled down:
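Two male cynomolgus monkeys, 5–6 years old, were fasted overnight and premedicated with ketamine (10 mg/kg IM) and glycopyrrolate (0.01 mg/kg IM). They were then intubated and kept under isoflurane (1.5−2.0% in oxygen). Tracer was an IV bolus via the saphenous vein, targeting 37 MBq/kg. A 90 min dynamic scan followed. Striatal binding potential was derived by a simplified reference tissue model, with cerebellum as the reference region.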

In data set [10] the target is cGMP-inhibited 3',5'-cyclic phosphodiesterase 3A (Homo sapiens, UniProt Q14432). The data set can be described thus: Inhibition of PDE3A (unknown origin).
Chain of cGMP-inhibited 3',5'-cyclic phosphodiesterase 3A (Q14432 whole entry): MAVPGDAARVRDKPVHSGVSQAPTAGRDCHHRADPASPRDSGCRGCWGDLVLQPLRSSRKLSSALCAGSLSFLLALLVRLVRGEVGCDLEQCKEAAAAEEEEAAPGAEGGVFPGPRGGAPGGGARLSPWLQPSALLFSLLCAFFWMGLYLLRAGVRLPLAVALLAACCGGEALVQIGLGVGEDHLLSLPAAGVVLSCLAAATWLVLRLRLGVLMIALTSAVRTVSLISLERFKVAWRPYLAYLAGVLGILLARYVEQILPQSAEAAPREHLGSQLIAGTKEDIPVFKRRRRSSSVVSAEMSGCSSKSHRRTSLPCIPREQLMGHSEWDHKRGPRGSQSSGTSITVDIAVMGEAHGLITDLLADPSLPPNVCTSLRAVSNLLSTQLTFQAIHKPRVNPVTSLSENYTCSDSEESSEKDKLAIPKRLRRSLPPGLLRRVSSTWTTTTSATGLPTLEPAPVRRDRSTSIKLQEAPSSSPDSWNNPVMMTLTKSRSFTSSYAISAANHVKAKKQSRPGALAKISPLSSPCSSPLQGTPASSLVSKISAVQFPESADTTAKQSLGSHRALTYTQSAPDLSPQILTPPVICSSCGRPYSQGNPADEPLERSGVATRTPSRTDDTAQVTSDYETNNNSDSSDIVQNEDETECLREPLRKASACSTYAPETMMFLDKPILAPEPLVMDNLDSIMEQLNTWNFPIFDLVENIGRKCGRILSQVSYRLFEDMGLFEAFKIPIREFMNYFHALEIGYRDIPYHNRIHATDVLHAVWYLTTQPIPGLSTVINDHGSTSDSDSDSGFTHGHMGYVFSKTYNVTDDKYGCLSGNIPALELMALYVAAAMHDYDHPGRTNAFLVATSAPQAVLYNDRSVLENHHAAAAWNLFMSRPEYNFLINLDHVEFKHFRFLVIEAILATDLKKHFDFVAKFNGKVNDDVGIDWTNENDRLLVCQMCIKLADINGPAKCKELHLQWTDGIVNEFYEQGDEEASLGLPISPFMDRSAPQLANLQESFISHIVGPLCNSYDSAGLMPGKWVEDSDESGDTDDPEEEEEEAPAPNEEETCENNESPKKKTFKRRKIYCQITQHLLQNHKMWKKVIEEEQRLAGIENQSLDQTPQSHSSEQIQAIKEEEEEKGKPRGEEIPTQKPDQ
Data set [11] in a line: Fraction unbound in human plasma. In kind it is ADME, cell-free.
In data set [12] the target is 3',5'-cyclic-AMP phosphodiesterase 4D (Homo sapiens, UniProt Q08499). Description: Inhibition of PDE4D (unknown origin).
Chain of 3',5'-cyclic-AMP phosphodiesterase 4D (Q08499 whole entry): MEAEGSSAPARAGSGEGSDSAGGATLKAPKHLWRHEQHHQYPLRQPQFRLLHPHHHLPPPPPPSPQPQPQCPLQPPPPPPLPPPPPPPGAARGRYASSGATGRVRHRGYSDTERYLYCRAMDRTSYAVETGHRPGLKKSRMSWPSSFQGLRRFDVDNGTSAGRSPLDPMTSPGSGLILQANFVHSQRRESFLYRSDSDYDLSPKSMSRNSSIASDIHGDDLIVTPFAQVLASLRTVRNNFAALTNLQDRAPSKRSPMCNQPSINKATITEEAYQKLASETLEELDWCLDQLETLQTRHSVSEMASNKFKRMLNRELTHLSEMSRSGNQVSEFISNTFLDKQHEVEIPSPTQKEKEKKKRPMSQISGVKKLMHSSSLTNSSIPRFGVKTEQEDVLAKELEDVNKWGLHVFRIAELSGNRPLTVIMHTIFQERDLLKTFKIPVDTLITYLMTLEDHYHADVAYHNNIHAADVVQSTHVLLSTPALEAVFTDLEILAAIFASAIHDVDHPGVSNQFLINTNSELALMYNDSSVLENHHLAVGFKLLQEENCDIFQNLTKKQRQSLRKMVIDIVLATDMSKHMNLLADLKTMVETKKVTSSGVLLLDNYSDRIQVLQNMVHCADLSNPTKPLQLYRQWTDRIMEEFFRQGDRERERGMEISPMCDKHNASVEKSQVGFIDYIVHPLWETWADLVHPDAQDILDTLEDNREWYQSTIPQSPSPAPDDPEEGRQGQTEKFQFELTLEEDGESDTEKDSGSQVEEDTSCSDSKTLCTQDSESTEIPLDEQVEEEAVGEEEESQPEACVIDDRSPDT
Data set [13] is described as follows: Ratio of total drug level in brain to plasma in Wistar Han rat at 1 mg/kg, iv after 2 hrs. In kind it is ADME, organism-based. Set-up: dose 1 mg/kg, route intravenous. In short, it runs like this:
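Wistar-Han rats received a single 1 mg/kg IV dose. Total drug levels in brain and plasma were determined from pharmacokinetics over 0−2 h post-dose and expressed as a ratio.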

For data set [14], the target named is High affinity cAMP-specific and IBMX-insensitive 3',5'-cyclic phosphodiesterase 8B (Homo sapiens, UniProt O95263). The data set can be described thus: Inhibition of PDE8B (unknown origin).
Chain of High affinity cAMP-specific and IBMX-insensitive 3',5'-cyclic phosphodiesterase 8B (O95263 whole entry): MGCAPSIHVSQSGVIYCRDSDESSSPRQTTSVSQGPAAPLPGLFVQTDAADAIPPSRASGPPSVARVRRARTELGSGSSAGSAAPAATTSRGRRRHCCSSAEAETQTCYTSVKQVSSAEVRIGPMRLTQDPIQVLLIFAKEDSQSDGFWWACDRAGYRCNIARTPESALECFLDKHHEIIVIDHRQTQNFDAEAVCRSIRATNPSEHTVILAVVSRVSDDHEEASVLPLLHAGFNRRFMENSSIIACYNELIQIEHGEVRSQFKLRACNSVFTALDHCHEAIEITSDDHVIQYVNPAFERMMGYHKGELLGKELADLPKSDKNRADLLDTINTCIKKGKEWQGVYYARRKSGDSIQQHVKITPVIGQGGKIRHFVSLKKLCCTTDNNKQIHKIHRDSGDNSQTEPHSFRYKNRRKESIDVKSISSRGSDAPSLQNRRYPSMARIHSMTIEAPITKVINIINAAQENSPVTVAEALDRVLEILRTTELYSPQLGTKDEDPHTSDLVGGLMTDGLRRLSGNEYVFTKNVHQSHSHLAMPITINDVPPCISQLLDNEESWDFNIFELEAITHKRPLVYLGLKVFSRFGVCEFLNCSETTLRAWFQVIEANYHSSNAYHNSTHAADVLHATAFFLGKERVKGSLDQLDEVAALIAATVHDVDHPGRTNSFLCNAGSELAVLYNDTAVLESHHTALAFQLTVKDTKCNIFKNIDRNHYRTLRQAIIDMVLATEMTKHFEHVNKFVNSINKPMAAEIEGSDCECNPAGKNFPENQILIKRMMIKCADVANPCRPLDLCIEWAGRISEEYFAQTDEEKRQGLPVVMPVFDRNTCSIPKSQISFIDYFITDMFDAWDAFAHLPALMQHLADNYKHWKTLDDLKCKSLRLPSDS
Data set [15] can be described thus: Drug uptake in cynomolgus monkey skull at 215 MBq, iv measured for 90 mins by PET analysis. The class given is ADME, organism-based, Macaca fascicularis. The conditions noted are these: in vivo, 1.5 h. The method, boiled down: (§1)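 Male cynomolgus monkeys (n=2, 5–6 years) were fasted overnight and given ketamine 10 mg/kg IM plus glycopyrrolate 0.01 mg/kg IM. They were intubated and maintained under isoflurane (1.5−2.0% in O2). The radiotracer was given as an IV saphenous bolus targeting 37 MBq/kg. A 57Co transmission scan provided attenuation/scatter correction. A 90 min dynamic acquisition was binned into 16 frames (5×1, 5×5, 6×10 min).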

Data set [16] can be described thus: Drug uptake in cynomolgus monkey cerebellum at 215 MBq, iv measured for 90 mins by PET analysis. The class given is ADME, organism-based, Macaca fascicularis. To be noted: in vivo, 1.5 h. The method, boiled down:
as §1

Data set [17] can be described thus: Drug uptake in cynomolgus monkey caudate nucleus at 215 MBq, iv measured for 90 mins by PET analysis. The class given is ADME, organism-based, Macaca fascicularis. To be noted: in vivo, 1.5 h. In short, it runs like this:
as §1

The test system of a further data set is Putamen. The data set can be described thus: Drug uptake in cynomolgus monkey putamen at 215 MBq, iv measured for 90 mins by PET analysis. In kind it is ADME, organism-based, Macaca fascicularis. The conditions noted are these: in vivo, 1.5 h. In short, it runs like this: as §1

Chain of High affinity cGMP-specific 3',5'-cyclic phosphodiesterase 9A (O76083 whole entry): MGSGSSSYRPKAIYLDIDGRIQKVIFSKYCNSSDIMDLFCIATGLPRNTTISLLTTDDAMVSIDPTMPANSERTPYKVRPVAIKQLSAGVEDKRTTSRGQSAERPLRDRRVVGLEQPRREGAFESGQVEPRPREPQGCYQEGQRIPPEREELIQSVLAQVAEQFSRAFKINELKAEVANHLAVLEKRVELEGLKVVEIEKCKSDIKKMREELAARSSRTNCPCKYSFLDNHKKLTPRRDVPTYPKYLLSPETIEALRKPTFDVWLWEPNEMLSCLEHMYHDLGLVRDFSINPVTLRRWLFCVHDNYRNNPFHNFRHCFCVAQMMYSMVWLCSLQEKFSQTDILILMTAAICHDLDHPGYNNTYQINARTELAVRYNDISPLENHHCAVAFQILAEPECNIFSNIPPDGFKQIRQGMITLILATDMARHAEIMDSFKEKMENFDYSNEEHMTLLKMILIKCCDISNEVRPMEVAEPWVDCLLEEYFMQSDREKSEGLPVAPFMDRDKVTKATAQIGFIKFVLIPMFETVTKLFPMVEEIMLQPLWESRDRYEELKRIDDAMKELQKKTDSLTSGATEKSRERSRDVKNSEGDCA

As a reminder, the Papp A→B is the apparent permeability from the apical to the basolateral side of a cell layer. Regarding `Cn1ncc(-c2nn(C)c3ncnc(N4CCC4)c23)c1-c1ccc(C(F)(F)F)cc1`, the Papp A→B in data set [1] stood at 21.5 ×10⁻⁶ cm/s.

Usually IC50 stands for the point on the concentration scale where inhibition reaches its midpoint. The term fraction unbound denotes the share of the substance not bound to proteins or other matrix. In the case of `Cc1nc(-c2cnn(C)c2-c2ccc(C(F)(F)F)cc2)c2c(N3CC(F)C3)ncnn12`, the half-maximal inhibitory concentration (IC50) in [2] is 26 µM; in data set [3], more than 10 µM; in data set [4], 0.00053 µM; in data set [5] it was more than 30 µM; in data set [8], 3.9 µM; in data set [9] it was 12 µM. Moreover, the IC50 in [10] was more than 30 µM; in [12], more than 30 µM; in data set [14] it was more than 10 µM. The Papp A→B in data set [1] was 21 ×10⁻⁶ cm/s. Further, the fraction unbound in [6] amounted to 0.24; in data set [7], 0.077; in data set [11] it was 0.17. The result in the data set with Cynomolgus monkey was Active. For the same compound, the BPR in data set [13] (brain, 2 h) turned out to be 1.56.

With `COc1ccc(-c2c(-c3nc(C)n4ncnc(N5CCC5)c34)cnn2C)c(C)c1`, the Papp A→B in [1] is 42 ×10⁻⁶ cm/s. Further, the values for the fraction unbound in data set [6], in data set [7] and in data set [11] were 0.29, 0.17 and 0.23, respectively. Moreover, the Kp at 2 h in [13] (Wistar Han, brain and plasma, read-out: BPR) was determined as 0.34.

Take `Cc1nc(-c2cnn(C)c2-c2ccc(C(F)(F)F)cc2)c2c(N3CC([18F])C3)ncnn12`: the Drug uptake entry in data set [15] is “Not Active”; in [16], “Active”; in data set [17], “Active”; with Putamen, “Active”.
